Avidin fluor – avidin bead compound fluorescence profile. Avidin beads, compound fluorescence 488/530 nm, flow cytometry; active compounds read high. fluorescence (KMESF) at 10 µM. hit rate 0.38% among 220,000. AID 1775; in the data active = fluorescence above about 47
Pemphigus Ab inh – inhibitors of pemphigus antibody binding to human desmoglein-3; P32926; DSG3-coupled beads, scFv-anti-DSG3-GFP binding, flow cytometry; active compounds read low; hit rate 0.48% among 310,000; AID 588358; binding (percent of control), % at 10 µM;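 active = binding more than 3 SD below its plate's average and above zero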;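 note: hits lower antibody fragment binding to DSG3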
Target sequence (P32926 whole entry, looked up, the tested form may be a part): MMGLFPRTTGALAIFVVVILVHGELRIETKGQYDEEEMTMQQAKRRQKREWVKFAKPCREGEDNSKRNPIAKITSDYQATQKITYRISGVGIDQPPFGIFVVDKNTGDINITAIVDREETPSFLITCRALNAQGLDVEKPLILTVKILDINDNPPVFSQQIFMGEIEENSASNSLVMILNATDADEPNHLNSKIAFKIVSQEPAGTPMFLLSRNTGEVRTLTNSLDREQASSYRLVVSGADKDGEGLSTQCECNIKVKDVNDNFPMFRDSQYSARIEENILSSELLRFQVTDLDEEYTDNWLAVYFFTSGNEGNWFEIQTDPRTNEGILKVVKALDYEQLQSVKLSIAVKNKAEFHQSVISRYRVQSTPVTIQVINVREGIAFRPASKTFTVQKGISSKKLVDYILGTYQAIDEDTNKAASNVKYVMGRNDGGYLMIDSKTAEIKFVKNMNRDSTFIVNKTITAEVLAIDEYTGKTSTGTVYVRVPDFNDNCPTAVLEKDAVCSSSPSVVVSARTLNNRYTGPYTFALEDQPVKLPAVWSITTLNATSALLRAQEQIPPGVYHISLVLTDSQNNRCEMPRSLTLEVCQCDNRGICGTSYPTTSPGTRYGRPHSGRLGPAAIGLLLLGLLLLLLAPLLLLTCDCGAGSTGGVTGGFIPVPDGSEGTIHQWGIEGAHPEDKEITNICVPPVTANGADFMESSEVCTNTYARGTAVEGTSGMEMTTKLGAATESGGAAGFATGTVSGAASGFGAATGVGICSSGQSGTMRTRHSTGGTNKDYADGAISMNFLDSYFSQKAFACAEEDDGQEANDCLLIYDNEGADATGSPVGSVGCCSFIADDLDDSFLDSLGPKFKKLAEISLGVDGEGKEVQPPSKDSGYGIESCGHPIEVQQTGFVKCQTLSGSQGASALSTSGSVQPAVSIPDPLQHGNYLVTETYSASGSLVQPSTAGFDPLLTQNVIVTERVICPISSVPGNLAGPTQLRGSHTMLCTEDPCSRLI
GSH fluor – GSH bead compound fluorescence profile; fluorescence (KMESF) at 10 µM; AID 1776; hit rate 0.25% among 190,000; GSH beads flow cytometry, compound fluorescence 488/530 nm; active compounds read high; in the data active = fluorescence above about 89;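 note: glutathione beads carrying GST-tagged Bcl family fusion proteins plus one bare bead set; values are compound well signal with DMSO vehicle wells as background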
Arr AP2 block – blocks beta-arrestin peptide binding to AP2 adaptin. FITC-arrestin peptide / GST-AP2 beads, flow cytometry; AP2 beta2 appendage carries R879A mutation. inhibition, % at 10 µM. hit rate 0.31% among 340,000. AID 504490;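 active = inhibition above a set limit, near 3 SD of compounds lacking own fluorescence, cut at about 54% in these data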;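 note: plate controls were DMSO wells for no effect and 5 µM unlabelled arrestin peptide for full effect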
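Material – GST-tagged AP2 beta2-adaptin appendage (R879A) on 4 µm glutathione beads · Probe or stimulus – fluorescein-tagged arrestin peptide at 50 nM final · Timing – 12 min plus 1 h, RT · Detection – bead flow cytometry, FITC channel · Read-out basis – inhibition as reduced fluorescein signal on beads, percent · Medium – PBS plus Tween 20 (0.05%) and BSA (0.1%)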
Arr AP2 CP1 – blocks beta-arrestin peptide binding to human AP2 | shares compounds with Arr AP2 block | inhibition, % at 10 µM | hit rate 2% among 1,300 | GST-AP2 beads, FITC arrestin peptide binding, flow cytometry; GST-fused beta2-adaptin appendage, R879A mutant;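 active = inhibition above a set limit, roughly 3 SD of non-fluorescent compound noise, cut at about 38% in these data; inactive = inhibition at or below that limit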;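 note: loss of bead fluorescence from 50 nM FITC arrestin peptide bound to appendage; 0% = negative control wells and 100% = excess unlabelled arrestin peptide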
GST-FITC bead – GST-GSH bead binding interference, counter-screen | shares compounds with Arr AP2 block | GST-fluorescein binding to GSH beads, fluorescence | inhibition, % at 10 µM | hit rate 2% among 1,300 | AID 588338;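 active = inhibition above 50%, about 3 SD of the inhibition seen with non-fluorescent compounds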;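 note: fluorescein maleimide labelled GST captured on 4 micron glutathione beads; higher means more loss of bead fluorescence from quenching or blocked binding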
Active calls of the source: *; / = no result given. Compounds with a hit are over-represented: about 1.1% of the library has one in this group of screens.

SMILES	Avidin fluor	Pemphigus Ab inh	GSH fluor	Arr AP2 block	Arr AP2 CP1	GST-FITC bead
Cn1c(CC(=O)NNC(=O)c2cncc(Br)c2)nc2ccccc21	/	108	/	5	/	/
Cc1ccccc1N1CCN(CCN2C(=O)CC(=C3c4ccccc4-c4ccccc43)C2=O)CC1	/	88*	/	37	/	/
CCOc1ccccc1CN1CCN(Cc2cn(C)nc2-c2ccccc2)CC1CCO (stereo not given)	8	109	9	54*	7	5
NC(=O)C1CCN(CC(=O)Nc2ccc(S(=O)(=O)N3CCOCC3)cc2)CC1	/	104	/	15	/	/
Cn1c(=O)c(C(=O)NNC(=O)c2ccccc2Br)c(O)c2ccccc21	/	104	/	56*	-7	4
CCn1c(SCC(=O)Nc2ccc(C(C)=O)cc2)nc2nc3c(cc2c1=O)COC(C)(C)C3	8	95*	/	-1	/	/
CCCn1c(=O)c(C(=O)NCCc2ccccc2)c(O)c2ccccc21	/	101	/	-4	/	/
Oc1ccc(/C=N/Nc2nc(N3CCCC3)nc(N3CCCC3)n2)cc1O	9	104	11	58*	-2	4
CCOc1ccc(NS(=O)(=O)c2ccc(C(=O)N3CC(C)OC(C)C3)cc2)cc1 (stereo not given)	/	95	/	3	/	/
NC(=O)SCC(=O)Nc1cccc(Cl)c1	11	97	23	82*	19	10
COc1cc2c(cc1NC(=O)CSc1ccc(Cl)cc1)oc1ccccc12	11	106	20	0	-9	10
Cc1cc(C(=O)COC(=O)c2ccc3c(c2)NC(=O)CS3)c(C)n1CCc1ccc(Cl)cc1	10	104	11	34	/	/
NCC12CC3CC(C1)CC(CN)(C3)C2	22	108	23	4	/	/
O=C(COC(=O)Cn1cnc2ccccc21)Nc1ccc2c(c1)C(=O)c1ccccc1C2=O	10	93	1	100*	24	33
COc1ccc(CC(=O)Nc2cc3oc4ccccc4c3cc2OC)cc1	3	101	10	1	-4	4
O=C(/C=C/c1cccc(C(F)(F)F)c1)NNC(=O)c1ccncc1	/	102	/	11	/	/
Cc1cccc(CCNC(=O)CCS(=O)(=O)c2ccc3nc(C)sc3c2)c1	/	113	/	-1	/	/
Cc1cccc2c1c1ccc3c(c1n2C)C(=O)C=CC3=O	4	117	/	67*	49*	0
N#Cc1c2n(c3c(=O)n(CC(=O)c4ccc(Br)cc4)cnc13)CCCC2	8	113	16	5	/	/
COc1ccc(NS(=O)(=O)c2cccc(C(=O)NCC3(N4CCCCC4)CCCCC3)c2)cc1	/	109	/	-19	12	6
CC(C(=O)Nc1ccc2c(c1)OCO2)c1ccc([N+](=O)[O-])cc1 (stereo not given)	8	83	15	65*	2	-2
CCCc1cc(=O)[nH]c(SCC(=O)c2c[nH]c3ccccc23)n1	10	116	13	54*	4	4
CCOc1ncccc1C(=O)OCC(=O)Nc1cc(S(=O)(=O)N2CCOCC2)ccc1C	1	101	7	51	/	/
O=C(c1ccc(S(=O)(=O)NCc2ccco2)cc1)N1CCN(Cc2ccccc2F)CC1	/	98	/	5	0	0
O=S(=O)(c1ccccc1)N1CCN(C(=S)Nc2ccc(Br)cc2)CC1	/	112	/	-2	/	/
SMILES	Avidin fluor	Pemphigus Ab inh	GSH fluor	Arr AP2 block	Arr AP2 CP1	GST-FITC bead
O=C(COc1coc(CN2CCc3ccccc3C2)cc1=O)Nc1ccccc1F	/	105	/	65*	-10	10
CN(C)C(CNC(=S)Nc1cccc(Cl)c1)c1cccnc1 (stereo not given)	12	84	12	-2	/	/
Cc1ccc(N2CN=C(c3ccccc3)NC2=S)cc1	14	106	22	-4	/	/
CCc1nnc(SCC(=O)Nc2ccc(C(C)=O)cc2)nc1CC	20	98	13	83*	18	1
Nc1ccc(N(c2ccccc2)c2ccc(N)cc2)cc1	28	/	15	59*	10	16
O=[N+]([O-])c1ccc(/C=C/c2ccc3ccccc3n2)cc1	22	97	10	-12	/	/
CN1C2=CC=CC=CC2=[N+](C)C12C([N+](=O)[O-])=CC(=[N+]([O-])[O-])C=C2[N+](=O)[O-] (stereo not given)	8	93	/	-10	/	/
CCn1c(=O)n(CC)c2cc(N3CCCC3)c(NC(=O)c3c(F)cccc3F)cc21	/	100	/	16	-6	-1
COc1ccc(OCCCC(=O)Nc2ccc3c(c2)OCO3)cc1	15	100	23	62*	2	1

From PubChem BioAssay
